# Screening data (PubChem BioAssay)
# Compounds with a hit are over-represented: about 1.3% of the library has one in this group of screens.
# GRK2 aptamer HTS – compounds blocking aptamer binding on GRK2 – biochemical, human GRK2, bead flow cytometry, HTS, primary screen; FAM-aptamer displacement from GRK2; hit rate 0.59% among 330,000; inhibition of aptamer binding, % at 10 µM; AID 488847, 2010; Beta-adrenergic receptor kinase 1 (Homo sapiens), P25098;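 active = inhibition of aptamer binding above 40%, roughly 3 SD of noise, on plates passing a quality check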;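 also: median bead fluorescence of bound FAM aptamer so fluorescent compounds give negative values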
# Lipid droplet – inhibitors of hepatocyte lipid droplet formation, primary screen, imaging, high-throughput imaging, BODIPY stain; AML12 mouse hepatocytes, oleate lipid droplets; inhibition, % at 6.5 µM; hit rate 0.4% among 240,000;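 active = lipid droplet intensity inhibited by at least 50%, with more than 500 cells counted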
#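 Test system: AML12 mouse liver cells; schedule: overnight exposure; technique: high-content imaging of BODIPY-stained droplets and DAPI nuclei; read-out: % inhibition of corrected integrated BODIPY droplet signal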
# JMJD2C inh – inhibitors of GASC-1 histone demethylase, primary screen, biochemical, fluorescence, DELFIA europium | Lysine-specific demethylase 4C (Homo sapiens), Q9H3R0 | GST-JMJD2C(1-420) H3K9me3 demethylation | inhibition, % at 2.35 µM | hit rate 0.069% among 330,000 | AID 2099, 2009;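 active = more than half of a compound's replicate wells show inhibition beyond 50%, single wells judged on their own value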;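 also: signal counts dimethyl H3K9 product captured on neutravidin plate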
# proCasp7 act – procaspase-7 activators, primary screen, counter-screen for procaspase-3 activator project, biochemical, absorbance, HTS, human; hit rate 0.093% among 330,000; activation, % at 8.5 µM; recombinant procaspase-7, Ac-DEVD-pNA absorbance 405 nm; D23A/D198A/D206A triple mutant, cannot self-cleave; scale: DMSO 0, 5 µM enzyme 100;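 active = percent activation above the screen-wide mean plus 3 SD, cut at about 25% in these data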
#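 buffer or medium = Zinc-free HEPES/NaCl buffer, pH 7.4 | material = Procaspase-7 triple mutant (PC-7 D3A) | input = 2 µM procaspase-7 mutant as dispensed | signal = Epi-absorbance of released pNA at 405 nm, two timepoints | timing = 1 h preincubation, 2 h reaction | replicates = singlicate compound testing | evaluation = % activation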
# VLA-4 inh – inhibition in human VLA-4 binding assay, primary screen, VLA-4 allosteric modulator project, MLPCN library, flow cytometry, VLA-4 expressing cells. Integrin alpha-4 (Homo sapiens), P13612. ligand binding flow cytometry. inhibition, % (about 7 µM as worked out from the volumes in the protocol). hit rate 0.2% among 330,000. AID 2557, 2010; in the data active = inhibition above about 50%
# procasp3 activ – activators of human procaspase-3 D3A mutant, primary screen, biochemical, absorbance, PC-3 D3A mutant, single concentration; Caspase-3 (Homo sapiens), P42574; recombinant procaspase-3 D3A, Ac-DEVD-pNA absorbance 405 nm; activation, % at 8.5 µM; hit rate 0.11% among 330,000;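 active = activation above the mean of all tested compounds plus 3 SD, cut at about 21% in these data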
# Target sequence (P42574 whole entry D9A/D28A/D175A): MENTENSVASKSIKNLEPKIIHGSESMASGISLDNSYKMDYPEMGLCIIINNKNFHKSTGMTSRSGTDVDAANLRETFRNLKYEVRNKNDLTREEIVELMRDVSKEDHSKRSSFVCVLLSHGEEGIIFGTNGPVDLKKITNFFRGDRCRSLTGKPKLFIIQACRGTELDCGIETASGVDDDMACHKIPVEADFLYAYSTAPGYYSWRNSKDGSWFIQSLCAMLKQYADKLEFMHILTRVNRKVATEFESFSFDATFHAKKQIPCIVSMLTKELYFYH
#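 Technique: 405 nm absorbance of p-nitroaniline, reads at 0 and 120 min; Test system: Procaspase-3 D3A mutant; Incubation: 1 h enzyme-compound preincubation, then 2 h substrate reaction, 25 °C; Repeats: singlicate, each compound tested once; Benchmarks: low control DMSO wells, high control DMSO plus 5 µM PC-3 D3A.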
# Hep lipid conf – hepatocyte lipid droplet accumulation inhibitors, confirmation, imaging, AML12 mouse hepatocytes, single concentration, high-content; shares compounds with Lipid droplet; BODIPY lipid droplet imaging; droplets induced with 100 µM oleic acid; inhibition, % at 5.2 µM; hit rate 65% among 870; AID 463183, 2010;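 active = inhibition of lipid droplet metric at least 50%, with more than 300 cells in each of four replicates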
# AML12 cytotox – AML12 hepatocyte cytotoxicity, counter-screen for hepatic lipid droplet formation project, imaging, DAPI nuclear morphology imaging | shares compounds with Lipid droplet | AML12 mouse hepatocytes; hits give high values; cells fed 100 µM oleate overnight | z-score at 5 µM | hit rate 3% among 870; in the data active = z-score above about 6.3;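 also: compound exposure lasted overnight at 37 °C before fixation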
# AML12 tox conf – AML12 hepatocyte cytotoxicity, confirmation, cytotoxicity control for hepatic lipid droplet formation project, cell-based, single concentration. shares compounds with Lipid droplet. AML12 mouse hepatocyte viability, ATP luminescence; cells loaded with 100 µM oleic acid. cytotoxicity, % at 50 µM. 530 tested, under 10 active. AID 463219, 2010;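 active = cytotoxicity above 50% in each of four replicates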;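 also: compound exposure lasted overnight at 37 °C before the ATP read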
# Hits are given with their value; n = inactive; x = no result shown.
SMILES,GRK2 aptamer HTS,Lipid droplet,JMJD2C inh,proCasp7 act,VLA-4 inh,procasp3 activ,Hep lipid conf,AML12 cytotox,AML12 tox conf
Nc1nc(SCC(=O)N2N=C3/C(=C/c4ccco4)CCCC3C2c2ccco2)n[nH]1 (stereo unspecified),n,n,n,n,n,n,x,x,x
COc1ccc(OC)c(NC(=O)NCc2ccc(F)cc2)c1,n,n,n,n,n,n,x,x,x
Cc1cc(Br)c2c(c1)C1(OCCO1)C(=O)N2,n,x,n,n,n,n,x,x,x
COc1ccc(C)cc1S(=O)(=O)N(CC(=O)Nc1cc([N+](=O)[O-])ccc1C)c1ccc(C)c(C)c1,n,51,n,n,n,n,n,n,n
CCCOC(=O)c1ccc(NC(=O)CCOc2ccccc2)cc1,n,52.2,n,n,n,n,103.8,n,n
Cc1cccc(NC(=O)[C@H](C)NC(=O)[C@@H]2Cc3ccccc3CN2C(=O)OC(C)(C)C)c1,n,61.9,n,n,n,n,99.9,n,n
CCOc1ccc(C(=O)Nc2ccc(NC(=S)NC(=O)CC)cc2)cc1Cl,n,50,n,n,x,n,102,n,n
Cc1ccc(CNC(=O)c2ccc3nc4[nH]c5ccccc5c4nc3c2)cc1,x,55,n,x,x,x,91,n,x
Cc1ccc(C(=O)Nc2ccccc2C(=O)NCc2cccnc2)cc1,n,51,n,n,n,n,96,n,n
CCOc1cc2c(cc1OCC)C(c1ccccc1)N(c1ccccc1)C(=O)C2 (stereo unspecified),n,89.4,n,n,n,n,106.8,n,n
Cc1ccc(CNC(=O)c2ccc(N3CCC4(CC3)CC(c3ccccc3)=NO4)c(NC(=O)c3ccc(Br)cc3)c2)cc1,n,73,n,n,n,n,104,n,n
CC(C)[C@H](N[C@@H](C)c1ccccc1)c1c(O)ccc2ccccc12,n,n,n,n,n,n,x,x,x
COc1ccc(C(=O)OCC(=O)NC(C)CCc2ccccc2)cc1OC (stereo unspecified),n,62,n,n,n,n,72,n,n
CC(=O)C1=C(C)NC(SCSc2ccccc2)=C(C#N)C1c1cccnc1 (stereo unspecified),n,58.8,n,n,n,n,78.6,n,n
Cc1ccc(OCC(=O)NCCC2=CCCCC2)cc1,n,n,n,n,n,n,x,x,x
Cc1cc(C)cc(NC(=O)N2CCC(C(=O)c3ccc(F)cc3)CC2)c1,n,67,n,n,n,n,96,n,n
COc1cccc(NC(=O)CN(C)C(=O)c2ccc(COc3ccccc3)cc2)c1,n,x,n,n,n,n,x,x,x
Cc1cc(C)cc(NC(=O)Nc2cccc(S(N)(=O)=O)c2)c1,n,n,n,n,n,n,x,x,x
O=C(CS(=O)(=O)c1ccccc1)NC1CCCCC1,n,x,n,n,n,n,x,x,x
c1ccc2nc(N3CCN(Cc4ccc5c(c4)OCO5)CC3)cnc2c1,n,50.3,n,n,n,n,n,n,x
COc1ccccc1Nc1nnc(SCC(=O)N2CCCC2=O)s1,n,x,n,n,n,n,x,x,x
C/C(=N\Nc1ccc(S(=O)(=O)Nc2ccc(Cl)cc2)cc1[N+](=O)[O-])c1ccc(N2CCOCC2)cc1,n,88,n,n,n,n,n,n,n
